According to ChEMBL document CHEMBL4392855, “Scaffold hopping of fused piperidine-type NK3 receptor antagonists to reduce environmental impact” (Bioorg Med Chem, 2019):

How the values were obtained:
[1] = Photo-stability in 50 mM pH 7.4 phosphate buffer assessed as compound degradation at 30 uM under UV-light irradiation by HPLC analysis; assay type: physicochemical; details: pH 7.4, 30 µM
How it was run: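 Compound at 30 μM in 50 mM phosphate buffer pH 7.4/EtOH 70:30 (0.1% DMSO) was exposed to a mercury xenon lamp (1500 W/m^2). Aliquots sampled at intervals were diluted 1:1 with MeCN and run on HPLC with 254 nm detection. Ratios were calculated from calibration curves.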

[2] = Stability in pH 4 acetate buffer assessed as compound degradation at 30 uM by HPLC analysis; assay type: physicochemical; details: pH 4, 30 µM
[3] = Stability in pH 7.4 phosphate buffer assessed as compound degradation at 30 uM by HPLC analysis; assay type: physicochemical; details: pH 7.4, 30 µM
[4] = Stability in pH 10 carbonate buffer assessed as compound degradation at 30 uM by HPLC analysis; assay type: physicochemical; details: pH 10, 30 µM
[5] = Stability in rat serum assessed as compound degradation at 50 uM by HPLC analysis; assay type: ADME, cell-free
[6] = molecular target: T1, Neuromedin-K receptor (Homo sapiens, UniProt P29371); experiment: Antagonistic activity against NK3R (unknown origin) expressed in CHO cells assessed as inhibition of NKB-induced intracellular calcium flux by Calcium 4 assay; assay type: functional, cell-based
T1 sequence (P29371 whole entry): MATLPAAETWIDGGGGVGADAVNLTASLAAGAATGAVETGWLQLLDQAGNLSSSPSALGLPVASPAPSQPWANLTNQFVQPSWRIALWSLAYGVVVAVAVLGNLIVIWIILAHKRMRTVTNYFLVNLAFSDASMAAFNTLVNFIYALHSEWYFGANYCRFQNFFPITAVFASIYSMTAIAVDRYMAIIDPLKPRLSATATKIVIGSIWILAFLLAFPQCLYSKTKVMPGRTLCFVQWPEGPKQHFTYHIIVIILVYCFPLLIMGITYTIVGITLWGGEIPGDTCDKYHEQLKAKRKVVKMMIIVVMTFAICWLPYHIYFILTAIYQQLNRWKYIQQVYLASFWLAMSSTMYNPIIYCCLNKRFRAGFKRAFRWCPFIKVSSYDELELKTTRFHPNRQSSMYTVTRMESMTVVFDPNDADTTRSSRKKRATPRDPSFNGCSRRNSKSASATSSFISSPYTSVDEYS

[7] = Photo-stability in 50 mM pH 7.4 phosphate buffer assessed as compound degradation at 30 uM exposed to xenon lamp irrational (> 325 nm) by HPLC analysis; assay type: physicochemical; details: pH 7.4, 30 µM
How it was run: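 Compound at 30 μM in 50 mM phosphate buffer pH 7.4/EtOH 70:30 (0.1% DMSO) was irradiated with a xenon arc lamp (900 W/m^2), with filters cutting wavelengths below 325 nm. Aliquots taken at intervals were diluted with MeCN and analysed by HPLC with 254 nm UV detection. Remaining amounts were taken from calibration curves.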

[8] = molecular target: T1, Neuromedin-K receptor; experiment: Antagonistic activity against NK3R (unknown origin) expressed in CHO cells assessed as inhibition of NKB-induced intracellular calcium flux under UV-light irradiation by Calcium 4 assay; assay type: functional, cell-based

| Stability [1] | Stability [2] | Stability [3] | Stability [4] | Stability [5] | IC50 [6] [µM] | Stability [7] | IC50 [8] [µM] | SMILES |
| --- | --- | --- | --- | --- | --- | --- | --- | --- |
| Stable | Stable | Stable | Stable | Stable | 4.1 | – | – | CC1c2nnn(-c3ccc4ccccc4n3)c2CCN1C(=O)c1ccc(F)cc1 (stereo unspecified) |
| – | Stable | Stable | Stable | Stable | 11.8 | – | – | C[C@@H]1c2noc(-c3ccc4ccccc4n3)c2CCN1C(=O)c1ccc(F)cc1 |
| Stable | Stable | Stable | Stable | Stable | 0.26 | – | – | C[C@@H]1c2nnc(-c3ccc4ccccc4n3)n2CCN1C(=O)c1ccc(F)cc1 |
| – | Stable | Stable | Stable | Stable | 13.7 | – | – | C[C@H]1c2noc(-c3ccc4ccccc4n3)c2CCN1C(=O)c1ccc(F)cc1 |
| Stable | Stable | Stable | Stable | Stable | 8.2 | – | – | CC1c2onc(-c3ccc4ccccc4n3)c2CCN1C(=O)c1ccc(F)cc1 (stereo unspecified) |
| Unstable | Stable | Stable | Stable | Stable | 10.3 | Unstable | > 100 | CC1c2noc(-c3ccc4ccccc4n3)c2CCN1C(=O)c1ccc(F)cc1 (stereo unspecified) |
